pIC50: −log10 of the molar value.
Legend:
Raji [1] = test: Antitumor activity against human Raji cells xenografted in NOD-SCID nude mouse assessed as tumor growth inhibition at 30 mg/kg/day, po administered 6 days a week for 3 weeks relative to control; assay type: functional; details: read-out: TGI
Summary of the method: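 Nude mice given 1 × 10^7 Raji cells s.c. in serum-free medium plus basement membrane matrix. Randomized at 100–200 mm3 tumour volume (n = 6 per group). Oral dosing 6 days/week for 3 weeks. Vehicles: 30 mg/kg/d in 5% NMP/95% PEG400, 10 mg/kg/d in 30% PEG300/70% saline. Volume = ab²/2 every 3 days. TGI from treated vs control volume change, initial to final day.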

Raji [2] = test: Induction of mitochondrial membrane potential loss in human Raji cells measured after 48 hrs by TMRM staining based fluorescence assay; assay type: functional, cell-based
Summary of the method: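 Raji cells treated 48 h (CCCP as positive control), washed in PBS. Incubated with TMRM at 100 nM final for 15 min at 37 °C, fluorescence read at ex 510/em 580 nm. Mean ± SD.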

HCT-116 = test: Antiproliferative activity against human HCT116 cells assessed as reduction in cell viability measured after 48 hrs by MTT assay; assay type: functional, cell-based; details: Homo sapiens, HCT-116, 48 h
K562 = test: Antiproliferative activity against human K562 cells assessed as reduction in cell viability measured after 48 hrs by MTT assay; assay type: functional, cell-based; details: Homo sapiens, K562, 48 h
Raji [3] = test: Induction of apoptosis in human Raji cells assessed as late apoptotic cells at 0.031 uM measured after 48 hrs by Annexin V-FITC staining based flow cytometry (reference value: 0.7 %); assay type: functional
Raji [4] = test: Induction of apoptosis in human Raji cells assessed as early apoptotic cells at 0.063 uM measured after 48 hrs by Annexin V-FITC staining based flow cytometry (reference value: 1 %); assay type: functional
Raji [5] = test: Induction of apoptosis in human Raji cells assessed as live cells at 0.125 uM measured after 48 hrs by Annexin V-FITC staining based flow cytometry (reference value: 98.09 %); assay type: functional
[6] = Stability of the compound in pH 1 to 7.4 buffer assessed as decrease in compound concentration at 0.01 mg/ml measured up to 24 hrs by LC-MS analysis; assay type: physicochemical; details: read-out: Drug degradation
Summary of the method: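 Compound at 0.01 mg/mL final in buffer containing 10% acetonitrile at pH 1.0, 4.5, 6.6, 7.4 or 9.0. Held at 37 °C, sampled at 0, 2, 4, 6, 8, 10, 12 and 24 h. Remaining compound by LC-MS.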

[7] = Half life in mouse liver microsomes at 1 uM in presence of NADPH by LC-MS analysis; assay type: ADME, Microsome
Summary of the method: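 Compound at 1 μM with 0.5 mg/mL human, rat or mouse liver microsomes and 1 mM NADPH. Stopped with acetonitrile at 0, 5, 15, 30, 45, 60 and 90 min, centrifuged. Supernatant analysed by LC-MS/MS.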

Raji [8] = test: Antitumor activity against human Raji cells xenografted in NOD-SCID nude mouse assessed as tumor growth inhibition at 40 mg/kg/day, po administered 6 days a week for 3 weeks relative to control; assay type: functional; details: read-out: TGI
[9] = Toxicity in NOD-SCID nude mouse xenografted with human Raji cells assessed as effect on body weight at 40 to 80 mg/kg/day, po administered 6 days a week for 3 weeks and measured every 3 days during compound dosing; assay type: organism-based; details: in vivo
Summary of the method: (§1)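 Mice, 6-7 weeks old, injected s.c. with 1×10^7 Raji cells in serum-free medium plus basement membrane matrix. At 100–200 mm3 tumours, randomised (n=6). Oral dosing 6 days/week for 3 weeks: 30 mg/kg/d free compound suspended in 5% NMP/95% PEG400, or 40 or 80 mg/kg/d nanocrystal. Body weight and tumour volume measured every 3 days.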

[10] = Toxicity in NOD-SCID nude mouse xenografted with human Raji cells assessed as death at 40 to 80 mg/kg/day, po administered 6 days a week for 3 weeks; assay type: organism-based; details: in vivo; summary of the method: as §1
[11] = Toxicity in NOD-SCID nude mouse xenografted with human Raji cells assessed as dermatitis at 40 to 80 mg/kg/day, po administered 6 days a week for 3 weeks; assay type: organism-based; details: in vivo; summary of the method: as §1
[12] = Acute toxicity in BALB/c mouse assessed as effect on blood ALB level at 400 mg/kg, po measured on day 14; assay type: organism-based; details: in vivo
Summary of the method: (§2)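 BALB/c mice, female and male, 6-8 weeks old, given oral doses within 24 h, up to 400 mg/kg (free compound) or 800 mg/kg (nanocrystal formulation). Watched for body weight loss, diarrhea, anorexia, skin ulcer and toxic death. Serum biochemistry panel was run at the end of treatment.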

[13] = Acute toxicity in BALB/c mouse assessed as effect on blood BILT level at 400 mg/kg, po measured on day 14; assay type: organism-based; details: in vivo; summary of the method: as §2
[14] = Acute toxicity in BALB/c mouse assessed as effect on blood ALP level at 400 mg/kg, po measured on day 14; assay type: organism-based; details: in vivo; summary of the method: as §2
[15] = Acute toxicity in BALB/c mouse assessed as effect on blood TG level at 400 mg/kg, po measured on day 14; assay type: organism-based; details: in vivo; summary of the method: as §2
[16] = Acute toxicity in BALB/c mouse assessed as effect on blood LDH level at 400 mg/kg, po measured on day 14; assay type: organism-based; details: in vivo; summary of the method: as §2
[17] = Acute toxicity in BALB/c mouse assessed as effect on blood ALT level at 800 mg/kg, po measured on day 14; assay type: organism-based; details: in vivo; summary of the method: as §2
[18] = Acute toxicity in BALB/c mouse assessed as effect on blood AST level at 800 mg/kg, po measured on day 14; assay type: organism-based; details: in vivo; summary of the method: as §2
[19] = Acute toxicity in BALB/c mouse assessed as effect on blood ALB level at 800 mg/kg, po measured on day 14; assay type: organism-based; details: in vivo; summary of the method: as §2
[20] = Acute toxicity in BALB/c mouse assessed as effect on blood TG level at 800 mg/kg, po measured on day 14; assay type: organism-based; details: in vivo; summary of the method: as §2
[21] = Acute toxicity in BALB/c mouse assessed as effect on blood LDH level at 800 mg/kg, po measured on day 14; assay type: organism-based; details: in vivo; summary of the method: as §2
[22] = Acute toxicity in BALB/c mouse assessed as effect on blood HDL level at 800 mg/kg, po measured on day 14; assay type: organism-based; details: in vivo; summary of the method: as §2
[23] = Acute toxicity in BALB/c mouse assessed as effect on blood LDLC level at 800 mg/kg, po measured on day 14; assay type: organism-based; details: in vivo; summary of the method: as §2
[24] = Acute toxicity in BALB/c mouse assessed as effect on liver at 400 mg/kg, po measured on day 14 by H and E staining based light microscopic analysis; assay type: organism-based; details: in vivo
Summary of the method: (§3)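 Female and male BALB/c mice, 6-8 weeks old, dosed orally within 24 h at up to 400 mg/kg (free compound) or 800 mg/kg (nanocrystal). At the end of treatment, heart, liver, spleen, lung and kidney were sectioned, stained with H&E and imaged by light microscopy.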

[25] = Acute toxicity in BALB/c mouse assessed as effect on heart at 800 mg/kg, po measured on day 14 by H and E staining based light microscopic analysis; assay type: organism-based; details: in vivo; summary of the method: as §3
[26] = Acute toxicity in BALB/c mouse assessed as effect on liver at 800 mg/kg, po measured on day 14 by H and E staining based light microscopic analysis; assay type: organism-based; details: in vivo; summary of the method: as §3

O=C1c2ccccc2C(=O)c2c1nnn2-c1cc(F)c(-c2ccccc2F)c(F)c1
inhibition in vivo at 30 mg/kg/day (Raji [1]): 42%
Activity (Raji [2]): Dose-dependent effect
pIC50 (HCT-116): 6.54
pIC50 (K562): 6.96
Activity (Raji [3]): 3.4%
Activity (Raji [4]): 3.08%
Activity (Raji [5]): 89.46%
degraded at 24 h, 0.01 mg/ml [6]: 1.6 to 9%
half-life at 1 µM ([7]; liver microsomes): 37 min
t1/2 ([7]; microsomes, 1 µM): 50 min
inhibition in vivo at 40 mg/kg/day (Raji [8]): 52%
Activity [9]: Non-Toxic
Activity [10]: Non-Toxic
Activity [11]: Non-Toxic
Activity [12]: Non-Toxic
Activity [13]: Non-Toxic
Activity [14]: Non-Toxic
Activity [15]: Non-Toxic
Activity [16]: Non-Toxic
Activity [17]: Non-Toxic
Activity [18]: Non-Toxic
Activity [19]: Non-Toxic
Activity [20]: Non-Toxic
Activity [21]: Non-Toxic
Activity [22]: Non-Toxic
Activity [23]: Non-Toxic
Activity [24]: Non-Toxic
Activity [25]: Non-Toxic
Activity [26]: Non-Toxic
